As a reminder, the solubility is the concentration that dissolves in the medium under given conditions. Read a high solubility as a readily soluble substance.

The source made the active and inactive calls. The rule behind the calls is not given here.

The test system of one series is C26. As to the kind of experiment: Cytotoxicity against mouse C26 cells at 5 uM by tetrazolium salt reduction assay. In kind it is functional, cell-based. The method in brief: (§1)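 MTT (tetrazolium salt reduction) read-out after cells grew for 3 days with the compound present, tested at 1 and 5 µM. Cell lines were C-26 mouse colon tumor cells and fast- and slow-growing non-tumoral mouse embryonic fibroblasts. Each measurement was run in quadruplicate and reported as average ± s.d.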

A further series deals with HCT-116. As to the kind of experiment: Drug uptake in human HCT116 cells at 10 uM after 25 mins by fluorescence microscopic method. The following applies: hct-116, 25 min. It counts as ADME, cell-based. In a few lines: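 Cultured HCT116 cells were imaged by fluorescence microscopy with excitation at 340 nm, just before compound addition and 25 min after it. Protonophore FCCP was then added and cells were imaged again 10 min later to check that the signal depends on membrane potential.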

The subject of series [1] is MEF. As to the kind of experiment: Cytotoxicity against fast-growing MEF at 5 uM by tetrazolium salt reduction assay. In kind it is functional, cell-based. The following applies: Mus musculus. The method in brief:
as §1

In series [2] the test system is MEF. As to the kind of experiment: Cytotoxicity against slow-growing MEF at 5 uM by tetrazolium salt reduction assay. It counts as cell-based. The settings on record: mouse. The method in brief:
as §1

Series [3] is described as follows: Solubility in water. It counts as physicochemical.
The nature of series [4]: Drug uptake in rat liver mitochondria at 0.5 uM measured by TPP+ sensitive electrode. In kind it is ADME. The settings on record: in vitro.

For `Oc1cc(O)cc(/C=C/c2ccc(OCCCC[P+](c3ccccc3)(c3ccccc3)c3ccccc3)cc2)c1.[I-]`, the result in the series on C26 and in the series with MEF [1] was Active. Besides, the Activity result in the series on HCT-116 was “Active”; with MEF [2] it was “Not Active”. This compound also came in with a solubility in series [3] of 31.2 µM.

In the case of `CC(=O)Oc1cc(/C=C/c2ccc(OCCCC[P+](c3ccccc3)(c3ccccc3)c3ccccc3)cc2)cc(OC(C)=O)c1.[I-]`, the Activity entry is on record as “Active” in series [4], “Active” with HCT-116 and “Not Active” with MEF [2]. The outcome in the series with C26 and in the series with MEF [1] was Active. Also, the solubility in series [3] is 97 µM.

Values taken from ChEMBL document CHEMBL1152239, “Development of mitochondria-targeted derivatives of resveratrol” (Bioorg Med Chem Lett, 2008).
